Ki, K and T1/2 data for five molecules are collected here from ChEMBL document CHEMBL3352771, “3-Cyano-3-aza-β-amino Acid Derivatives as Inhibitors of Human Cysteine Cathepsins” (ACS Med Chem Lett, 2014).

For experiment [1], the target named is Procathepsin L (Homo sapiens, UniProt P07711). Nature of the experiment: Inhibition of human cathepsin L using Z-Phe-Arg-pNA chromogenic substrate fluorogenic substrate incubated for 30 mins. In a few lines:
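Duplicate measurements at five inhibitor concentrations. IC50 from nonlinear regression of steady-state rates, v_s = v0/(1+[I]/IC50). Ki obtained as IC50/(1+[S]/Km).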

For experiment [2], the target named is Cathepsin K (Homo sapiens) (UniProt P43235). Nature of the experiment: Inhibition of human cathepsin K assessed as second order rate constant using Z-Leu-Arg-AMC fluorogenic substrate incubated for 60 mins.
Experiment [3] concerns the target T1, Cathepsin S (Homo sapiens, UniProt P25774). Briefly: Inhibition of human cathepsin S using Z-Phe-Arg-AMC fluorogenic substrate fluorogenic substrate incubated for 60 mins. The procedure, abridged: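 Z-Phe-Arg-AMC substrate at 40 μM final (0.74 × Km), monitored over 60 min. Duplicate runs at five inhibitor concentrations. Steady-state rates fitted by nonlinear regression, v_s = v0/(1+[I]/IC50). Ki converted using IC50/(1+[S]/Km).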
Target sequence in this assay (P25774 whole entry): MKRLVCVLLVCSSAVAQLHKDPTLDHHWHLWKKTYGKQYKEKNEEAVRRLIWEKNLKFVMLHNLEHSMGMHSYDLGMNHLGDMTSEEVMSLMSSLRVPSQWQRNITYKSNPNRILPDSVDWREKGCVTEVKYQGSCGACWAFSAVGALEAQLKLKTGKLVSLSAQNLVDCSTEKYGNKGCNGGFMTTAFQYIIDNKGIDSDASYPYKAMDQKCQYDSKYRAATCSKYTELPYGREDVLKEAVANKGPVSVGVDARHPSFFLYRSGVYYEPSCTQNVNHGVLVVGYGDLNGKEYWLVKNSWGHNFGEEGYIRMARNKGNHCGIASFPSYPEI

Experiment [4] addresses T1, Cathepsin S. Nature of the experiment: Inhibition of human cathepsin S assessed as second order rate constant using Z-Phe-Arg-AMC fluorogenic substrate incubated for 60 mins.
Target sequence in this assay (P25774 115-331 limits assumed): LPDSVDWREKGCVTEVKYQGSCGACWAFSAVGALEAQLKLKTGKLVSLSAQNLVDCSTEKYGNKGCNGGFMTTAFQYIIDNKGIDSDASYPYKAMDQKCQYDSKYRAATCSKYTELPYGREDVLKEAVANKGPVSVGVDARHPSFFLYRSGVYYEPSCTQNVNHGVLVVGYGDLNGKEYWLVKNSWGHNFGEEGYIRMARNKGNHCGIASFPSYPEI
Experiment [5] deals with Cathepsin B (Homo sapiens, UniProt P07858). Nature of the experiment: Inhibition of human cathepsin B using Z-Arg-Arg-pNA chromogenic substrate fluorogenic substrate incubated for 30 mins. The procedure, abridged:
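Chromogenic readout with Z-Arg-Arg-pNA at 500 μM final (0.45 × Km), followed over 30 min. Duplicate runs at five inhibitor concentrations. IC50 obtained by nonlinear regression of steady-state rates, v_s = v0/(1+[I]/IC50). Ki derived as IC50/(1+[S]/Km).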

Experiment [6] deals with T1, Cathepsin S. Nature of the experiment: Inhibition of human cathepsin S assessed half life for enzyme-inhibitor complex using Z-Phe-Arg-AMC fluorogenic substrate fluorogenic substrate incubated for 60 mins. In a few lines:
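Complex half-lives calculated from koff values for cathepsin K and cathepsin S. Progress curves used fluorescence emission at 440 nm with excitation at 360 nm. First-order rate constants kobs plotted against inhibitor concentration.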
Target sequence in this assay (P25774 115-331 limits assumed): as above

Sequence of Cathepsin K (Homo sapiens) (P43235 whole entry, looked up): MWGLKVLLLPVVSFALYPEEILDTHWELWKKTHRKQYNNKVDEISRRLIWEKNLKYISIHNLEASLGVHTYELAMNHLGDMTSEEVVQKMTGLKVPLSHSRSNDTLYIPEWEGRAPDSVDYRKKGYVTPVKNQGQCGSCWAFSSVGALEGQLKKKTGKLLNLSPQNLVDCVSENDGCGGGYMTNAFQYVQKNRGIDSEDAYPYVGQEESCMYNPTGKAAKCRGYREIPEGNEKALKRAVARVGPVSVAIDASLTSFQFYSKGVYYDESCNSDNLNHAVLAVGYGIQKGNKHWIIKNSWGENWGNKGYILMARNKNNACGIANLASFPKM
Sequence of Procathepsin L (P07711 whole entry): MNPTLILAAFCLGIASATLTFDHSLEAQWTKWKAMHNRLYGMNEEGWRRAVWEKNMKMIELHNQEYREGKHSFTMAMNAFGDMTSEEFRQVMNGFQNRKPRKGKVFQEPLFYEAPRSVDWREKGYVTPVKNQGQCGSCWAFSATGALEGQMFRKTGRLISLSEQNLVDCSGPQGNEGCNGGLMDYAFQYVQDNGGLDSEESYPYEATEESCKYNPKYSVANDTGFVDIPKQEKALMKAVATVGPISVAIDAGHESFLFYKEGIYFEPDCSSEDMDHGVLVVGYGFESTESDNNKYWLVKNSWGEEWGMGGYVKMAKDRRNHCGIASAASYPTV

The term Ki denotes a dissociation constant, usually derived from enzyme kinetics or from competition with a known ligand. The low end stands for higher affinity, the high end for lower affinity. As to `CN(C(=O)OC(C)(C)C)N(C#N)CC(=O)N1CCOCC1`, the values for the Ki in experiment [1], in experiment [3] and in experiment [5] were 1690 nM, 793 nM and 194 nM, respectively. Further, the K turned out to be 4.05 ×10³ /M/s in experiment [2] and 0.461 ×10³ /M/s in experiment [4].

For the molecule `CC(C)(C)OC(=O)NN(C#N)CC(=O)N(Cc1ccccc1)Cc1ccccc1`, the inhibition constant Ki is 185 nM in experiment [1], 0.13 nM in experiment [3] and 0.406 nM in experiment [5]. The K in experiment [2] was found to be 52900 ×10³ /M/s; in experiment [4], 2580 ×10³ /M/s.

With `CN(Cc1ccccc1)C(=O)CN(C#N)NC(=O)OC(C)(C)C`, the Ki in experiment [1] amounted to 228 nM; in experiment [3], 0.176 nM; in experiment [5] it was 0.459 nM. The values for the K in experiment [2] and in experiment [4] were 28900 ×10³ /M/s and 1590 ×10³ /M/s, respectively.

For `CC(C)(C)OC(=O)NN(C#N)CC(=O)N1CCOCC1`, the Ki in experiment [1] amounted to 573 nM; in experiment [3], 0.777 nM; in experiment [5], 3.56 nM. The K in experiment [2] was found to be 19000 ×10³ /M/s; in experiment [4], 757 ×10³ /M/s. This molecule also registered a T1/2 in experiment [6] of 10 min.

With `CCCN1CCN(c2ccc(C(=O)NC3(C(=O)NCC#N)CCCCC3)cc2)CC1` [BALICATIB], the inhibitory constant (Ki) was 3260 nM in experiment [1], 30100 nM in experiment [3] and 3800 nM in experiment [5].
